Results reported in ChEMBL document CHEMBL1127645, “Synthesis, structure-activity relationships, and pharmacological evaluation of a series of fluorinated 3-benzyl-5-indolecarboxamides: identification of 4-[[5-[((2R)-2-methyl-4,4,4-trifluorobutyl)carbamoyl]-1-methyl indol- 3-yl]methyl]-3-methoxy-N-[(2-methylphenyl)sulfonyl]benzamide, a potent, …” (J Med Chem, 1994).

Experiments:
[1] = Partition coefficient (logP); details: octanol/water
[2] = tested on: Cavia porcellus; test: ED50 (p.o.) / ED50 (i.v.) ratio of the compound; assay type: functional
Method in brief: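 Ratio of oral ED50 to intravenous ED50 from the conscious guinea pig LTD4-induced dyspnea model, used as an index of oral bioavailability.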

[3] = target: T1, Cysteinyl leukotriene receptor 1 (Cavia porcellus) (UniProt Q2NNR5); test: Binding constant in guinea pig tracheal spirals with LTE4; assay type: tissue-based; details: Trachea
T1 sequence (whole entry): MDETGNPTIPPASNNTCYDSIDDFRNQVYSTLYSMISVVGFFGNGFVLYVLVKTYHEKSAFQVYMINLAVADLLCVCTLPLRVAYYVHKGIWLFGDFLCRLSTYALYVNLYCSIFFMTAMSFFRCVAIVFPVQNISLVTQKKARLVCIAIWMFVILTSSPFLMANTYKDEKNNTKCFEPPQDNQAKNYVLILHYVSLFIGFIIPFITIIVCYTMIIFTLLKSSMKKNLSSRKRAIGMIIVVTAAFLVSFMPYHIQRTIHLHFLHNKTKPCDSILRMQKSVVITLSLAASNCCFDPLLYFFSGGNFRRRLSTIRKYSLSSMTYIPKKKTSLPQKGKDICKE
Method in brief: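 Guinea pig tracheal spirals contracted with LTE4 as agonist. Antagonist KB derived from concentration-response curves and reported as -log(KB) (pKB); n = number of concentration-response curves.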

[4] = target: T2, Cysteinyl leukotriene receptor 1 (Cavia porcellus, UniProt Q2NNR5); test: Inhibition constant for displacement of [3H]LTD4 on guinea pig lung parenchymal membranes; assay type: tissue-based, Lung parenchyma
T2 sequence (Q2NNR5 whole entry): T1 sequence (whole entry)
Method in brief: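 Guinea pig lung parenchymal membranes; competitive displacement of [3H]LTD4. Ki taken as mean of two experiments, each run in duplicate on separate membrane batches.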

[5] = target: T1, Cysteinyl leukotriene receptor 1 (Cavia porcellus); test: Effective dose for the inhibition of percent protection from LTD4-induced dyspnea in a conscious guinea pig administered through oral route; assay type: functional
Method in brief: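 Conscious guinea pig dyspnea model with LTD4 challenge; percent protection from dyspnea plotted against dose (oral or intravenous). ED50 obtained by regression using at least three doses from the linear portion of the dose-response curve; SEM for percent protection was generally ≤25% at each dose.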

[6] = tested on: Cysteinyl leukotriene receptor (Cavia porcellus); test: Inhibition of percent protection from LTD4-induced dyspnea in a conscious guinea pig administered intravenously

Row | SMILES | logP [1] | pKB [3] | Ki [4] [nM] | ED50 [5] [µmol/kg] | ED50 [6] [µmol/kg] | Ratio [2]
1 | CCC(CNC(=O)c1ccc2c(c1)c(Cc1ccc(C(=O)NS(=O)(=O)c3ccccc3C)cc1OC)cn2C)CC(F)(F)F (stereo not given) | 6.45 | 9.6 | 5.3 | 2.64 | 0.047 | 56
2 | CCC(CC)CNC(=O)c1ccc2c(c1)c(Cc1ccc(C(=O)O)cc1OC)cn2C | 5.42 | – | – | – | – | –
3 | COc1cc(C(=O)NS(=O)(=O)c2ccccc2Cl)ccc1Cn1ccc2ccc(C(=O)NCC(C)CC(F)(F)F)cc21 (stereo not given) | – | 8.9 | 4.2 | – | – | –
4 | CCC(CC)CNC(=O)c1ccc2c(c1)c(Cc1ccc(C(=O)NS(=O)(=O)c3ccccc3C)cc1OC)cn2C | – | 8 | 4.7 | 14.7 | 1.09 | –
5 | CCCCC(CNC(=O)c1ccc2c(c1)c(Cc1ccc(C(=O)NS(=O)(=O)c3ccccc3C)cc1OC)cn2C)C(F)(F)F (stereo not given) | – | 8.8 | 5 | – | – | –
6 | COc1cc(C(=O)NS(=O)(=O)c2ccccc2C)ccc1Cn1ccc2ccc(C(=O)NCC(C)CC(F)(F)F)cc21 (stereo not given) | – | – | 7.7 | – | – | –
7 | COc1cc(C(=O)NS(=O)(=O)c2ccccc2Cl)ccc1Cn1cc(C)c2ccc(C(=O)NCC(C)CC(F)(F)F)cc21 (stereo not given) | – | – | 4.9 | – | – | –
8 | CCC(C)CNC(=O)c1ccc2c(c1)c(Cc1ccc(C(=O)NS(=O)(=O)c3ccccc3C)cc1OC)cn2C (stereo not given) | 5.85 | 8.7 | 5.2 | 20 | 1.39 | 14
9 | COc1cc(C(=O)O)ccc1Cc1cn(C)c2ccc(C(=O)NCC(C)CC(F)(F)F)cc12 (stereo not given) | 5.12 | – | – | – | – | –
10 | CCC(CNC(=O)c1ccc2c(c1)c(Cc1ccc(C(=O)O)cc1OC)cn2C)CC(F)(F)F (stereo not given) | 5.53 | – | – | – | – | –

More lines, in order of falling Ki [4], values ahead:

Row | logP [1] | pKB [3] | Ki [4] [nM] | ED50 [5] [µmol/kg] | ED50 [6] [µmol/kg] | SMILES | Ratio [2]
11 | – | – | 3.8 | – | – | C=C(CNC(=O)c1ccc2c(c1)c(Cc1ccc(C(=O)NS(=O)(=O)c3ccccc3C)cc1OC)cn2C)CC(F)(F)F | –
12 | – | 8.4 | 3.2 | 19.2 | 0.69 | COc1cc(C(=O)NS(=O)(=O)c2ccccc2C)ccc1Cc1cn(C)c2ccc(C(=O)NCC3CCCC3)cc12 | 28
13 | – | 8.9 | 2.2 | – | – | COc1cc(C(=O)NS(=O)(=O)c2ccccc2C)ccc1Cc1cn(C)c2ccc(C(=O)NCC(C)(C)CC(F)(F)F)cc12 | –
14 | – | – | 2.1 | – | – | COc1cc(C(=O)NS(=O)(=O)c2ccccc2C)ccc1Cc1cn(C)c2ccc(C(=O)NC/C(C)=C\C(F)(F)F)cc12 | –
15 | – | – | 1.7 | – | – | CCCn1cc(Cc2ccc(C(=O)NS(=O)(=O)c3ccccc3C)cc2OC)c2cc(C(=O)NCC(C)CC(F)(F)F)ccc21 (stereo not given) | –
16 | – | 9.7 | 0.57 | 2.5 | 0.024 | COc1cc(C(=O)NS(=O)(=O)c2ccccc2Cl)ccc1Cc1cn(C)c2ccc(C(=O)NCC(C)CC(F)(F)F)cc12 (stereo not given) | 110
